Key:
HCN4 [1] = molecular target: T1, HCN4 (Homo sapiens, UniProt Q9Y3Q4); experiment: Random screening of ~16,000 compounds for HCN4 blockade, IonWorks; format: cell-based; conditions: six-pulse protocol; blockade traces, Fig. 3C
T1 sequence (Q9Y3Q4 1-1203): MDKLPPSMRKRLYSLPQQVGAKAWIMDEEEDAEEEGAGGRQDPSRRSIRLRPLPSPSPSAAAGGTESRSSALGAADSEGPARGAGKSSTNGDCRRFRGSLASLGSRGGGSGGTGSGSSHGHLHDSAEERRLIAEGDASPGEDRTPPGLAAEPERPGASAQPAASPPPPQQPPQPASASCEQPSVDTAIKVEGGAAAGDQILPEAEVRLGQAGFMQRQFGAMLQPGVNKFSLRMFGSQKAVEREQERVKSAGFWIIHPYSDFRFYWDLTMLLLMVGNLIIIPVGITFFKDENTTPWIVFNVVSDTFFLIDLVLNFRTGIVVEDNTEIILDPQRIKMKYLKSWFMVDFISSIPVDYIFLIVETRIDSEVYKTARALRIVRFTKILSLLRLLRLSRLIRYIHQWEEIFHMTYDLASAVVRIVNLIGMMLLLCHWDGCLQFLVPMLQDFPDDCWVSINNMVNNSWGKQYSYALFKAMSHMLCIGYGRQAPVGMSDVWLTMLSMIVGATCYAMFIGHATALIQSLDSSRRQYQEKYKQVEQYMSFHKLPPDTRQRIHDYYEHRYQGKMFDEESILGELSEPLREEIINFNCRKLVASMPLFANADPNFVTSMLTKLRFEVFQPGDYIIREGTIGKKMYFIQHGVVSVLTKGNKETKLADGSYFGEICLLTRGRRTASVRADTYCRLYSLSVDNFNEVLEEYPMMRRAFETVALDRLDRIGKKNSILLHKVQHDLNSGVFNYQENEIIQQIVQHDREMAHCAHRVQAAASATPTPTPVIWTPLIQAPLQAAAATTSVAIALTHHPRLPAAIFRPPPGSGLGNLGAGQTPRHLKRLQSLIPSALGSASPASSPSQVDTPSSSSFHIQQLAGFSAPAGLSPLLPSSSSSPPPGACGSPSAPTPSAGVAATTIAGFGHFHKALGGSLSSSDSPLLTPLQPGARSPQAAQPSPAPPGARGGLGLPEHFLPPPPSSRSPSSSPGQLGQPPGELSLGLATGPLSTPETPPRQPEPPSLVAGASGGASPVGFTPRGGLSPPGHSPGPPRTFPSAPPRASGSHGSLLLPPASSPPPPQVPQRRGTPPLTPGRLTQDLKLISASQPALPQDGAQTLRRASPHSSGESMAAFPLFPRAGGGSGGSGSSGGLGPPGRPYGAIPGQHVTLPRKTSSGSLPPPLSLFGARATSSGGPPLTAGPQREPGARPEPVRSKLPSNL
Summary of the method: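 Human HCN4 (Thr110Ser) stably expressed in CHO-K1 cells, grown at 37 °C, then held at 30 °C for 2−8 days before recording. Perforated-patch (amphotericin B) IonWorks recording, SH mode then PPC mode. Held at −30 mV with a +10 mV leak prepulse, then six hyperpolarizing pulses. Test compound at 30 μM, DMSO 0.3% per well. Current at end of last pulse read before and 5−10 min after addition; percent inhibition from post/pre ratio.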

[2] = test system: isolated rat right atrium; experiment: Heart rate in isolated rat right atrium in vitro; conditions: data not shown
HCN4 [3] = molecular target: T1, HCN4; format: cell-based; conditions: six repetitive hyperpolarization pulses, Fig. 2A,B

ZD7288 [reference compound]
Use dependence of HCN4 blockade over six pulses (HCN4 [1]): almost the same blockade or even a decreasing blockade over six pulses

COc1cc(Cl)c(S(=O)(=O)N[C@@H](C)C(=O)N2CCC(N3CCCCC3)CC2)cc1Cl [T-478, N-[(2S)-1-([1,4′-bipiperidin]-1′-yl)-1-oxopropan-2-yl]-2,5-dichloro-4-methoxybenzene-1-sulfonamide]
Effect on heart rate in isolated rat right atrium [2]: reduced heart rate | Use dependence of HCN4 blockade over six pulses (HCN4 [1]): use-dependent blockade

O=C(c1ccc(-n2cccn2)nc1)N1CCN2C(=O)OC(c3ccccc3)(c3ccccc3)[C@H]2C1 [T-788, (8aR)-1,1-diphenyl-7-[6-(1H-pyrazol-1-yl)pyridine-3-carbonyl]hexahydro-3H-[1,3]oxazolo[3,4-a]pyrazin-3-one]
Effect on heart rate in isolated rat right atrium [2]: reduced heart rate | Use dependence of HCN4 blockade over six pulses (HCN4 [1]): almost the same blockade or even a decreasing blockade over six pulses

FC(F)(F)c1cccc(-c2ccc3c(c2)CNCC3)c1 [T-524, 7-[3-(trifluoromethyl)phenyl]-1,2,3,4-tetrahydroisoquinoline]
Effect on heart rate in isolated rat right atrium [2]: reduced heart rate | Use dependence of HCN4 blockade over six pulses (HCN4 [1]): almost the same blockade or even a decreasing blockade over six pulses

COc1cc2c(cc1OC)CC(=O)N(CCCN(C)C[C@H]1Cc3cc(OC)c(OC)cc31)CC2 [Ivabradine]
Use dependence of HCN4 blockade according to pulse number (HCN4 [3]): use-dependent blockade

From publication PMC8293762 (Slas Discovery, 2021)
